This note sets out measurements from ChEMBL document CHEMBL1143817, “Pharmacokinetics of penicillin g in very-low-birth-weight neonates” (Antimicrob Agents Chemother, 2007).

Structures are written as SMILES. “And” between values parts separate entries of the source, which are not always exact repeats. Identical values can stand only once.

Holding throughout (assay type): ADME, organism-based
Data set [1] is described as follows: AUC (0 to 12) in human very low birth weight preterm neonates at 14 mg/kg, iv administered every 12 hrs after 24 hrs. Also on record: time < 12 hr, dose 14 mg/kg, route intravenous. The note with it: plasma. In short, it runs like this:
(§1)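 Penicillin G was diluted in normal saline to 50,000 IU/ml and given as a slow (~2 min) IV bolus q12h (group 1, 50,000 IU/kg; group 2, 25,000 IU/kg) to neonates of <28 wk GA and <1,200 g. Plasma was sampled at steady state (doses 3–8): predose and at 2 and 30 min, 1.5, 4, 8 and 12 h. Assay by HPLC-UV (200 nm). AUC0-12 by log-linear trapezoidal rule; noncompartmental bolus model.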

Data set [2] can be described thus: Clearance in human very low birth weight preterm neonates at 28 mg/kg, iv administered every 12 hrs after 24 hrs. Further details: dose 28 mg/kg, route intravenous. As to conditions: in vivo. In short, it runs like this:
as §1

A short description of data set [3]: Clearance in human very low birth weight preterm neonates at 14 mg/kg, iv administered every 12 hrs after 24 hrs. The note with it: in vivo. Also on record: dose 14 mg/kg, route intravenous. The essentials: as §1
Data set [4] can be described thus: Cmax in human very low birth weight preterm neonates at 14 mg/kg, iv administered every 12 hrs after 24 hrs. Also on record: dose 14 mg/kg, route intravenous. As to conditions: in vivo. In short, it runs like this: as §1
Data set [5] can be described thus: Cmax in human term neonates at 15 mg/kg, im administered every 12 hrs after 24 hrs. Also on record: dose 15 mg/kg, route intramuscular. The note with it: in vivo.
Data set [6] in a line: Effect on glomerular filtration in human very low birth weight preterm neonates urine assessed as drug clearance at 30 mg/kg, iv administered every 12 hrs after 24 hrs. Also on record: dose 30 mg/kg, route intravenous. The note with it: read-out: CL_renal.
Data set [7] can be described thus: Volume of distribution at steady state in human very low birth weight preterm neonates at 14 mg/kg, iv. Also on record: dose 14 mg/kg, route intravenous. As to conditions: in vivo, read-out: Vdss. The essentials:
as §1

Data set [8] in a line: Half life in human very low birth weight preterm neonates at 14.3 mg/kg, iv administered every 12 hrs after 24 hrs. Also on record: dose 14.3 mg/kg, route intravenous. The note with it: in vivo. In short, it runs like this: as §1
Data set [9] is described as follows: Cmax in human very low birth weight preterm neonates at 28 mg/kg, iv administered every 12 hrs after 24 hrs. The note with it: in vivo. Further details: dose 28 mg/kg, route intravenous. In short, it runs like this: as §1
Data set [10] can be described thus: Effect on glomerular filtration in human very low birth weight preterm neonates urine assessed as drug clearance at 15 mg/kg, iv administered every 12 hrs after 24 hrs. Further details: dose 15 mg/kg, route intravenous. As to conditions: read-out: CL_renal.
Data set [11] concerns Homo sapiens. The data set can be described thus: Effect on glomerular filtration in human very low birth weight preterm neonates urine assessed as creatinine clearance at 15 mg/kg, iv administered every 12 hr after 24 hrs. Further details: dose 15 mg/kg, route intravenous. The note with it: in vivo.
Data set [12] can be described thus: Cmax in human adults at […], iv administered every 12 hrs after 24 hrs. Also on record: route intravenous. As to conditions: in vivo.
A short description of data set [13]: Volume of distribution at steady state in human adults at […], iv administered every 12 hrs after 24 hrs. Further details: route intravenous. As to conditions: in vivo, read-out: Vdss.
Data set [14] can be described thus: Volume of distribution at steady state in human very low birth weight preterm neonates at 28 mg/kg, iv. As to conditions: in vivo, read-out: Vdss. Further details: dose 28 mg/kg, route intravenous. The essentials: as §1
The subject of data set [15] is Homo sapiens. In words: Effect on glomerular filtration in human very low birth weight preterm neonates urine assessed as creatinine excretion at 30 mg/kg, iv administered every 12 hrs after 24 hrs. Also on record: dose 30 mg/kg, route intravenous. The note with it: in vivo. In short, it runs like this: (§2)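 Creatinine excretion was measured in urine collected in 4-h intervals over the 12 h after a steady-state IV penicillin G dose (25,000 or 50,000 IU/kg q12h). Diapers were weighed to estimate losses, and a period was accepted if ≥90% of its output was collected. Excretion is expressed per 24 h per kg.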

Data set [16] in a line: Cmin in human very low birth weight preterm neonates at 28 mg/kg, iv administered every 12 hrs after 24 hrs. Also on record: dose 28 mg/kg, route intravenous. The note with it: in vivo, read-out: Cmin. In short, it runs like this: as §1
Data set [17] concerns Homo sapiens. In words: Effect on glomerular filtration in human very low birth weight preterm neonates urine assessed as creatinine clearance at 30 mg/kg, iv administered every 12 hr after 24 hrs. Also on record: dose 30 mg/kg, route intravenous. As to conditions: in vivo.
Data set [18] is described as follows: AUC (0 to 12) in human very low birth weight preterm neonates at 28 mg/kg, iv administered every 12 hrs after 24 hrs. Also on record: time < 12 hr, dose 28 mg/kg, route intravenous. The note with it: plasma. In short, it runs like this:
as §1

Data set [19] in a line: Half life in human term neonates at 15 mg/kg, im administered every 12 hrs after 24 hrs. The note with it: in vivo. Further details: dose 15 mg/kg, route intramuscular.
Data set [20] can be described thus: Half life in human adults at […], iv administered every 12 hrs after 24 hrs. Also on record: route intravenous. The note with it: in vivo.
Data set [21] can be described thus: Half life in human very low birth weight preterm neonates at 28 mg/kg, iv administered every 12 hrs after 24 hrs. Further details: dose 28 mg/kg, route intravenous. As to conditions: in vivo. The essentials:
as §1

Data set [22] deals with Homo sapiens. In words: Volume of distribution at steady state in human term neonates at 15 mg/kg, im administered every 12 hrs after 24 hrs. Further details: dose 15 mg/kg, route intramuscular. The note with it: in vivo.
The test system of data set [23] is Homo sapiens. The data set can be described thus: Effect on glomerular filtration in human very low birth weight preterm neonates urine assessed as creatinine excretion at 15 mg/kg, iv administered every 12 hrs after 24 hrs. Also on record: dose 15 mg/kg, route intravenous. As to conditions: in vivo. In short, it runs like this:
as §2

The AUC is the area under the concentration-time curve, a measure of exposure. Low values mean low exposure, high ones high exposure. Usually clearance stands for the volume of plasma or blood freed of the substance per unit of time. Low values mean inefficient removal, high ones efficient removal. Usually Cmax stands for the highest concentration seen after dosing. By half-life is commonly meant how long it takes for the measured level to halve. For `CC1(C)S[C@@H]2[C@H](NC(=O)Cc3ccccc3)C(=O)N2[C@H]1C(=O)O` [PENICILLIN G], the AUC at 12 h in data set [1] is 161 µg·h/mL; in data set [18], 389 µg·h/mL. The clearance in data set [2] is 1.2 mL/min/kg; in data set [3] it was 1.5 mL/min/kg. Also, the Cmax was determined as 58900 ng/mL in data set [4], 22000 ng/mL in data set [5], 146000 ng/mL in data set [9] and 45000 ng/mL in data set [12]. The CL renal in data set [6] was 0.27 mL/min and 0.46 mL/min/kg; in data set [10] it was 0.31 mL/min and 0.38 mL/min/kg. Besides, the Vd amounted to 0.64 L/kg in data set [7], 0.5 L/kg in data set [13] and 0.41 L/kg in [14]. Moreover, the half-life in data set [8] is 4.6 h; in data set [19] it was 3.4 h; in [20], 0.5 h; in [21], 3.8 h. Besides, the Creatinine_CL with Homo sapiens [11] is 0.53 ml/min and 0.57 ml/min.kg; in the data set with Homo sapiens [17], 0.26 ml/min and 0.3 ml/min.kg. The Activity stood at 50.6 µmol/kg with Homo sapiens [15] and 70.6 µmol/kg with Homo sapiens [23]. Moreover, in data set [16], the concentration at 24 h was determined as 7100 ng/mL. Further, the Vdss with Homo sapiens [22] stood at 0.51 L/kg.
